# Compound activity: PubChem BioAssay, several laboratories
# Rows were chosen to be rich in hits. Some 4.1% of all compounds tested hit in one or more screens of this group.
# TbMetRS inhib: Trypanosoma brucei MetRS inhibition; purified T. brucei MetRS, ATP depletion, Kinase-Glo luminescence; inhibition, % at 11.9 µM; hit rate 0.4% among 360,000;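 active = inhibition above a per-plate cutoff of the control wells' mean inhibition plus 3 SD, cut at about 5.5% in these data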;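 also: 0% = DMSO wells median and 100% = median of wells with control inhibitor compound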
#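 Measured by: Kinase-Glo luciferase luminescence reporting remaining unconsumed ATP. Material: purified T. brucei MetRS enzyme. Doses: 11.9 µM compound single dose, 0.9% DMSO. Medium: HEPES buffer containing pyrophosphatase, BSA, spermine, DTT. Times: 15 min preincubation, 2 h reaction, all 25 °C. Reagent: methionine, ATP and bulk E. coli tRNA.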
# Efflux pump mplx: blocks antifungal efflux pumps in multiplex yeast assay; inhibition, % at 10 µM; hit rate 0.44% among 330,000; S. cerevisiae Candida pump triplex, Nile Red efflux;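 active = plate passing quality check with inhibition over a set limit, or well fluorescence over plate mean plus 4 SD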;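 also: Nile Red retained in pooled yeast measured as flow cytometry median fluorescence; 0% = buffer negative control and 100% = Enniatin B positive control; higher means more Nile Red kept so more efflux inhibition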
# SMARCA2 activ: activators of SMARCA2 function; MG213 cells, MMTV-luciferase reporter, dexamethasone, overnight; activation, % at 9.1 µM; hit rate 1% among 370,000; in the data active = activation above about 7.8%;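 also: 0% = vehicle wells and 100% = reference activator wells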
# AHR activator: activators of human aryl hydrocarbon receptor; hit rate 2.5% among 320,000; activation, % at 5 µM; AID 2796; AHR-responsive luciferase reporter cells, luminescence; in the data active = activation above about 47%;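 also: 0% = vehicle wells and 100% = reference agonist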
# Target sequence (P35869 whole entry, looked up): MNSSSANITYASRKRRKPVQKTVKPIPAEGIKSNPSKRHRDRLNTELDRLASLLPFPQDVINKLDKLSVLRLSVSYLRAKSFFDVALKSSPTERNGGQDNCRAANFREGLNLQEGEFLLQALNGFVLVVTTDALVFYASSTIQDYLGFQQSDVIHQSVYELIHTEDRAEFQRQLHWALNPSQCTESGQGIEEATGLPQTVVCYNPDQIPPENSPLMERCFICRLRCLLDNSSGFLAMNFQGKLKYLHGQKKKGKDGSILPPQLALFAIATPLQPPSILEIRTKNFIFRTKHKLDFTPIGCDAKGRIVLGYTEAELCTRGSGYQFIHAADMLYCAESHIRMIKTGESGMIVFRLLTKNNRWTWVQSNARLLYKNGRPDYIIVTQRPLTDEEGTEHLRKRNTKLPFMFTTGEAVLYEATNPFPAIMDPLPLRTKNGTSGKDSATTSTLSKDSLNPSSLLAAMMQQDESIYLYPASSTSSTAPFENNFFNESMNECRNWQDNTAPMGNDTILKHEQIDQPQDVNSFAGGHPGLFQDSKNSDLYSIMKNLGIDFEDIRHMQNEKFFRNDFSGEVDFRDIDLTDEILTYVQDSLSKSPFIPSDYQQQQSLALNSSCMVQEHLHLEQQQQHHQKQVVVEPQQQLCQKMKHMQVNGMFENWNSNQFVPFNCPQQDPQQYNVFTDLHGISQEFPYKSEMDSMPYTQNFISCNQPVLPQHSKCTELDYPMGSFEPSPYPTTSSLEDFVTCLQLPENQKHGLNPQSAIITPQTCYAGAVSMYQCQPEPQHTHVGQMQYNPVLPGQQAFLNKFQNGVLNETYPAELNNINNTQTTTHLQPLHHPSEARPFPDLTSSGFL
# H9c2 TAG inh: reduces triacylglycerol accumulation in H9c2 cells; hit rate 0.66% among 230,000; inhibition, % at 12.5 µM; AID 651582; Nile Red lipid (TAG) fluorescence; cells loaded with 200 µM oleic acid;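 active = pattern-corrected inhibition of lipid staining of at least 50% with the nuclear-stain viability signal not falling by more than 50%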;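 also: 0% = DMSO wells and 100% = triacsin C control wells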
# Active calls of the source: *; . = not tested or not shown.
SMILES,TbMetRS inhib,Efflux pump mplx,SMARCA2 activ,AHR activator,H9c2 TAG inh
OCc1ccccc1O[C@@H]1O[C@H](CO)[C@@H](O)[C@H](O)[C@H]1O,-2,0,3,0,.
COc1ccc(Br)cc1CN(C)CC(=O)NCCc1ccccc1,-1,0,-6,4,-11
Cn1c2ccccc2n2c(=O)c(Cl)c(-c3ccccc3)c(C#N)c12,0,-1,-2,59*,.
CCOc1ccc2nc(NCCNC(=O)C(C)C)c(C)cc2c1,-1,0,-2,48*,5
CC1(C)COC(/C=C/c2ccc([N+](=O)[O-])cc2)=N1,1,1,-1,50*,.
Cc1ccc(N2C(=O)c3ccc(N)cc3C2=O)cc1C,0,0,1,-1,-27
Clc1ccc(/C=N\Nc2ccccc2)cc1,0,0,-1,14,-4
COCc1cc(N2CCN(C(=O)OC(C)(C)C)C[C@H]2C)ccc1N1CC[C@H](O)C1,.,.,1,.,.
O=C(CNS(=O)(=O)c1ccc(Cl)s1)N1CCN(c2ccccn2)CC1,.,.,-5,.,.
COc1ccc(Cl)cc1NC(=O)c1noc(C)c1[N+](=O)[O-],0,0,.,55*,.
CCc1ccc(N/C(N)=N/c2nc(CSc3ncccn3)cc(=O)[nH]2)cc1,-1,0,-3,50*,-40
CCn1nc(NC(=O)c2cccs2)c2cc3ccccc3nc21,0,0,1,48*,-4
O=S(=O)(NCCc1csc(-c2cccnc2)n1)c1cccs1,0,0,-3,69*,-1
O=C(Nc1ccccc1-c1nnc(SCc2ccccc2)o1)c1ccccc1,-1,0,-5,7,13
Cc1nc2ccc(S(=O)(=O)Nc3cccc(-c4nc5cccnc5s4)c3C)cc2s1,-1,0,-5,1,-27
O=C(Nc1ccc(C(F)(F)F)cc1)c1csc(-c2ccncc2)n1,0,0,-7,66*,.
COc1cc(OC)cc(C(=O)Nc2cccc3cccnc23)c1,-1,0,-3,50*,.
Cc1c(/C=N\NC(=O)c2ccc(F)cc2)cnn1C,0,0,1,5,.
CCOC(=O)C1=C(CC)Nc2ccccc2N=C1NC(=O)c1cc(C)on1,0,0,3,7,-3
COc1ccc(Cn2ccc3ccc(-c4ccc5ccn(Cc6ccc(OC)cc6)c5c4)cc32)cc1,.,.,-2,.,.
Clc1nc(-c2cccnc2)nc2scc(-c3ccccc3)c12,-1,0,5,68*,-3
Fc1ccc2[nH]c3c(N4CCN(c5ccccc5)CC4)ncnc3c2c1,3,0,-6,8,-124
C=CCN(C(=O)[C@@H](C)[C@@H](O)c1ccc(C(C)=O)cc1)c1ccccc1,.,.,-2,.,.
CN(C)c1ccccc1-c1csc(N2CCC(C(N)=O)CC2)n1,0,0,6,12,-5
CC(=O)c1c(C)[nH]c(C(=O)Nc2ccc(F)c(F)c2F)c1C,0,0,2,62*,.
SMILES,TbMetRS inhib,Efflux pump mplx,SMARCA2 activ,AHR activator,H9c2 TAG inh
CC(C)CNS(=O)(=O)/C=C/c1cc2c(cc1CNC(=O)OC(C)(C)C)OCO2,.,.,-2,.,.
C#Cc1ccc([C@H]2C=C(C(=O)OCC=C)O[C@@H](OCCCCO)C2)cc1,0,.,0,49*,.
Nn1c(COc2cccc(Cl)c2)nc2ccccc2c1=O,0,0,2,58*,.
O=C1CC(c2ccccc2)CC2=C1C(c1ccccn1)Nc1ccccc1N2 (centres undefined),-1,0,-1,10,.
COc1ccc(/C=C/C(=O)Nc2nonc2NC(C)=O)cc1,0,0,-4,49*,.
COc1ccc(C(=O)N/N=C(\C)CC(=O)NC2CCCCC2)c(OC)c1,0,1,2,12,-4
CCOC(=O)C(C)Oc1cccc2c(=O)n(CC(=O)Nc3ccc4c(c3)OCCO4)ccc12 (centres undefined),0,0,-3,-1,10
O=C1Nc2ccccc2/C1=C/c1ccccc1Cl,1,0,3,59*,.
COc1ccc(-c2nn3c(-c4ccco4)nnc3s2)cc1OC,0,0,1,0,5
Cc1csc(NC(=O)c2cc3c(C)nn(Cc4ccccc4Cl)c3s2)n1,-1,0,-4,47*,.
c1ccc(-c2nc(-c3ccccn3)nc(-c3ccccn3)n2)nc1,0,0,-1,10,14
O=C(O)CCSCCCN1C(=O)c2cccc3cccc(c23)C1=O,0,0,3,49*,-4
Cc1noc(C)c1S(=O)(=O)N1CCCc2nc(-c3ccc(Br)cc3)ccc21,.,.,-2,.,.
CCC(C)Nc1nc(-c2ccc3c(c2)NC(=O)CO3)cs1 (centres undefined),1,0,0,63*,-4
O=C(OCCN1CCCC12CCC(c1ccccc1)CC2)c1ccccc1 (centres undefined),.,.,0,.,.
COc1ccc(N/C(N)=N/c2nc(C)cc(C)n2)c(OC)c1,-2,0,-2,63*,-23
CCCCCCCCN1C(=O)[C@@H](CC(=O)NCCCCc2ccccc2)C[C@@]2(C(=O)OC)C1=C[C@H](COCc1ccccc1)O[C@@H]2C,.,.,-1,.,.
COc1ccc(C(=O)Nc2ccc(C3(C#N)CCCC3)cc2)cc1,0,0,0,6,-4
CC(Sc1nnc(-c2cccnc2)n1-c1ccccc1F)C(=O)N1CCCc2ccccc21 (centres undefined),.,-2,7.9*,-2,.
CCOCC(=O)Nc1cc(C(=O)Nc2ccc(F)cc2)ccc1Cl,.,0,.,63*,.
CC(=NNC(=O)CSc1nnc(-c2ccccc2)n1-c1ccccc1)c1cccc([N+](=O)[O-])c1,.,.,0,.,.
CCOc1ccc(CCNC(=O)c2cc3sccc3n2C)cc1OCC,-1,0,-2,3,.
CCC(CC)C(=O)Nc1nnc(-c2cccs2)s1,0,0,-5,73*,22
Fc1ccc(-c2csc(-c3cccnc3)n2)cc1F,1,0,3,68*,.
CC(C)c1ccc(N=C2N=C(N)c3ccccc32)cc1,0,0,3,48*,11
SMILES,TbMetRS inhib,Efflux pump mplx,SMARCA2 activ,AHR activator,H9c2 TAG inh
Cc1cccc(-c2nnc(SCC(=O)Nc3ccc(-c4nc5ccc(C)cc5s4)cc3)n2Cc2ccco2)c1,.,.,-5,.,.
Brc1ccc(C2=CC(c3ccco3)n3nnnc3N2)cc1 (centres undefined),-1,0,-3,52*,8
O=C(OCCCN1CCC2(CCC(c3ccccc3)CC2)C1=O)c1ccccc1 (centres undefined),.,.,-3,.,.
Clc1cccc(-c2sc(Nc3ccccc3)n[n+]2-c2ccccc2)c1Cl,0,0,0,5,-107
COc1ccc(CNC(=O)Cn2ncn3cccc3c2=O)cc1,.,0,5,71*,.
Nc1ccn([C@@H]2O[C@H](C(=O)N[C@H](Cc3ccccc3)C(=O)N3CCN(CCO)CC3)[C@@H](O)[C@H]2O)c(=O)n1,.,.,-3,.,.
